# Rows were chosen to be rich in hits. Some 2.6% of all compounds tested hit in one or more screens of this group.
# MEKK3 PB1 HTS: modulators of MEKK3-MEK5 PB1 binding, primary screen, biochemical, wildtype MEKK3, multiplex bead flow cytometry, Alexa488-MEK5 | Mitogen-activated protein kinase kinase kinase 3 (Homo sapiens), Q99759 | bead-based flow cytometry, Alexa488-MEK5 binding to MEKK3; actives lie on both sides; 0 = blocked by unlabeled MEK5, 100 = vehicle | binding response (% of control), % at 10 µM | actives 1.4% (n = 290,000);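 active means binding response more than 3 SD above or below the average of its plate-row segment, actives on both sides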;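 further: Alexa488 bead fluorescence after subtracting the streptavidin-only scavenger bead signal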
# Target sequence (Q99759 whole entry, looked up): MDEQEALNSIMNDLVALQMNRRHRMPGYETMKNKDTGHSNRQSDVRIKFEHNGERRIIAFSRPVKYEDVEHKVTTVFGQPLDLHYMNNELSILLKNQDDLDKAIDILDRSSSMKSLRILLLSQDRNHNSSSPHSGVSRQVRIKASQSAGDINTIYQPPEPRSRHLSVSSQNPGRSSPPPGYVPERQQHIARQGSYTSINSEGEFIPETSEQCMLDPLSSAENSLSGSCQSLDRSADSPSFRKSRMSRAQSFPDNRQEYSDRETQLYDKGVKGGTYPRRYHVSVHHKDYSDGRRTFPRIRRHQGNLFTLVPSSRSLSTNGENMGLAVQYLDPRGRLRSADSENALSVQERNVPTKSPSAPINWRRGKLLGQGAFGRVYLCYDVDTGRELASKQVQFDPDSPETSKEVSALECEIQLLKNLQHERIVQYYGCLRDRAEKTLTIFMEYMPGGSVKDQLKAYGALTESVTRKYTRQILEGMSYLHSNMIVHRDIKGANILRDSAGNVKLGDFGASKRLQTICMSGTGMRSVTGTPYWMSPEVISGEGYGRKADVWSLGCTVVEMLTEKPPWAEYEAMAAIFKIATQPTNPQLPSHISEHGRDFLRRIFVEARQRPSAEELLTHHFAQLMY
# MEKK2 WT-MEK5: modulators of MEK5 binding to wildtype MEKK2, primary screen, biochemical, multiplex bead flow cytometry, Alexa488-MEK5 | Mitogen-activated protein kinase kinase kinase 2 (Homo sapiens), Q9Y2U5 | Alexa488-MEK5 binding to MEKK2 WT; actives lie on both sides | binding response (% of control), % at 10 µM | actives 1.1% (n = 290,000); in the data active means binding response below about 67% or above about 130%
# MEKK2mut PB1 HTS: MEK5 binding signal on mutant MEKK2 PB1, primary screen, biochemical, multiplex bead flow cytometry, Alexa488-MEK5; Alexa488-MEK5 binding to MEKK2 mutant; percent response, % at 10 µM; actives 0.35% (n = 290,000); in the data active means percent response above about 24%, passing the limit was not always enough
# Lipid droplet: inhibitors of hepatocyte lipid droplet formation, primary screen, imaging, high-throughput imaging, BODIPY stain. AML12 mouse hepatocytes, oleate lipid droplets. inhibition, % at 6.5 µM. actives 0.4% (n = 240,000);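 active means lipid droplet intensity inhibited by at least 50%, with more than 500 cells counted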
#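 Assay system: AML12 mouse liver cells | Compound: 6.5 µM single-point dosing | Schedule: Overnight exposure | Technique: Fluorescence imaging, 20x objective, two fields per well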
# MEKK2wt confirm: modulators of MEK5 binding to wildtype MEKK2, confirmation, biochemical, single concentration, multiplex bead flow cytometry; shares compounds with MEKK3 PB1 HTS; Alexa488-MEK5 binding to MEKK2 WT; actives lie on both sides; binding response (% of control), % at 10 µM; actives 2.4% (n = 5,900); AID 1892, 2009; in the data active means binding response below about 16% or above about 210%; inactive means in between
# MEKK2mut confirm: mutant MEKK2 PB1-MEK5 binding signal retest – biochemical, single concentration, multiplex bead flow cytometry, confirmation; shares compounds with MEKK3 PB1 HTS; Alexa488-MEK5 binding to MEKK2 mutant; percent response, % at 10 µM; actives 2% (n = 5,900); AID 1893, 2009; in the data active means percent response mostly above about 71%, no sharp cut-off; inactive means mostly below about 38%;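 further: higher means compound restores mutant binding toward wildtype level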
# MEKK3-MEK5 inh: MEKK3 wild-type PB1 binding to MEK5, inhibitors, confirmation, biochemical, bead multiplex flow cytometry, single concentration, wildtype | AID 1894, 2009 | Alexa488-MEK5 binding to MEKK3; hits give low values | shares compounds with MEKK3 PB1 HTS | actives 1.8% (n = 5,900) | binding response (% of control), % at 10 µM;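 active means binding response below 72% of control, or above a set upper limit, though filed actives all read lower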;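 further: 100% = DMSO only wells and 0% = binding blocked by excess unlabeled MEK5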
# * hit, by the source's call; · = not tested or not shown; [ ] = dose if it differs, or a comment.
SMILES,MEKK3 PB1 HTS,MEKK2 WT-MEK5,MEKK2mut PB1 HTS,Lipid droplet,MEKK2wt confirm,MEKK2mut confirm,MEKK3-MEK5 inh
CC(OC(=O)CSc1ccc(F)cc1)C(=O)NC1(C#N)CCCCC1 (configuration not stated),103,106,6,0,·,·,·
COc1ccccc1-c1ccc(Nc2cccc(C(F)(F)F)c2)nn1,98,101,2,-12,·,·,·
CCCCOc1cccc(C(=O)NC(=S)Nc2cccc(NC(=O)c3ccccc3Cl)c2)c1,137*,105,1,-2,100,-3,102
OC(COCC1COc2ccccc2O1)CN1CCN(c2ccccn2)CC1 (configuration not stated),114,117,24*,·,106,7,107
COc1ccc(NC(=O)CC(C(=O)O)C(C)c2ccccc2)cc1 (configuration not stated),108,160*,29*,·,103,-3,101
Cc1ccccc1Nc1nnc(SCC(=O)Nc2ccccc2[N+](=O)[O-])s1,133*,105,0,3,96,-1,102
COCCCNC(=O)c1ccc(Cn2c(=O)c3ccccc3n(Cc3ccc(C)cc3)c2=O)cc1,125*,117,7,-7,106,2,100
CCOC(=O)C(NC(=O)Nc1ccc(F)cc1F)(Oc1ccccc1)C(F)(F)F (configuration not stated),120,109,0,14,·,·,·
N=c1c2c(-c3ccccc3)c(-c3ccccc3)n(Cc3ccccc3)c2ncn1CCCn1ccnc1,105,146*,12,·,170,58,110
COc1ccccc1N1CCN(Cc2nc(N)nc(Nc3ccc(C)c(Cl)c3)n2)CC1,104,117,7,-2,·,·,·
N#CC1=C(N)OC2=C(C(=O)CCC2)[C@]12C(=O)N(CC(N)=O)c1ccccc12,0.0*[inhibitor],-1.0*[inhibitor],-21,·,104,1,97
C[C@@H]1CC=C[C@H]2[C@H]1C(=O)N(Cc1ccccc1)[C@H]2c1ccc(F)c(-c2ccc(N(C)C)cc2)c1,66*[inhibitor],54*[inhibitor],2,15,100,-12,98
CCOC(=O)CCCNC(=O)COC(=O)CCC(=O)c1ccc(F)cc1,2.0*[inhibitor],2.0*[inhibitor],-20,·,96,0,100
O=C(O)C(=O)Nc1ccc(NC(=O)C(c2ccccc2)c2ccccc2)cc1,2.0*[inhibitor],3.0*[inhibitor],-51,-4,99,4,103
O=C1NC(=O)C2C1C(c1ccccc1)N1C3C(=O)NC(=O)C3C(c3ccccc3)N21 (configuration not stated),100,106,5,-6,·,·,·
CC(C)n1cc(/C=N/Nc2ccc(Cl)c(C(=O)O)c2)c2ccccc21,106,100,0,0,·,·,·
COc1ccc(NC(=O)N(Cc2cc3cc(C)ccc3[nH]c2=O)CC2CCCO2)cc1 (configuration not stated),130*,119,30,0,-4.0*[inhibitor],-2,86
Cc1ccc(CNC(=O)Cn2cnc(S(=O)(=O)N3CCC(C)CC3)c2)o1,97,97,-8,-7,·,·,·
Cc1oc(-c2ccc(Cl)cc2)nc1CN1CCC(C(=O)NCc2cccs2)CC1,116,126,6,26,·,·,·
COc1ccc(CCC(=O)Nc2cccc(Cl)c2)cc1,130*,107,0,-15,122,10,105
O=C(C[n+]1cc(-c2ccc(Cl)cc2)n2c1CCC2)Nc1nc(-c2ccc(F)cc2)cs1,118,177*,35,2,197,47,101
O=C(CCC1CCCC1)N1CCN(C(=O)COc2ccccc2)CC1,75*[inhibitor],87,-9,·,96,-10,101
O=S(=O)(Nc1ccc(N2CCOCC2)cc1)c1c(F)cc(F)cc1Br,100,97,-1,9,·,·,·
O=C(c1ccccc1)N1CCN=C1SCc1ccc([N+](=O)[O-])cc1,99,108,11,-4,·,·,·
CCCSc1nnc(NC(=O)c2sc3nc(-c4cccs4)ccc3c2N)s1,98,92,-8,3,·,·,·
SMILES,MEKK3 PB1 HTS,MEKK2 WT-MEK5,MEKK2mut PB1 HTS,Lipid droplet,MEKK2wt confirm,MEKK2mut confirm,MEKK3-MEK5 inh
O=C(Nc1ccc(F)cc1)Nc1ccc(N2CCCC2)c(S(=O)(=O)Nc2ccccc2Cl)c1,106,49,50,-15,·,·,·
O=C(c1ccc2oc(CCCc3ccccc3)nc2c1)N1CCCC1,105,108,11,-4,·,·,·
CC(c1nccs1)N(C)c1nc2nonc2nc1N(C)C (configuration not stated),99,97,-11,13,·,·,·
O=C(Nc1ccccc1)/C(=C\c1ccncc1)NC(=O)c1ccccc1,131*,120,6,·,96,-2,94
Cc1ccc2nc(N(CCCN(C)C)C(=O)c3ccc4c(c3)CCCC4)sc2c1,107,191*,49,6,162,26,107
O=C(O)c1ccc(-c2nnc(-c3ccc([N+](=O)[O-])cc3)o2)cc1,112,115,26*,1,98,-6,93
CCOc1ccc(NC(=O)CSc2nnc(Cn3c(=O)sc4ccccc43)n2C)cc1,100,97,1,25,·,·,·
Cc1cc(C)nc(NC(N)=NCCc2c[nH]c3ccccc23)n1,103,117,8,-21,·,·,·
Cc1csc2c(N3CCN(C(=O)NC(C)(C)C)CC3)ncnc12,114,109,12,-3,·,·,·
Cc1cc(-c2nnnn2-c2cc(Cl)cc(Cl)c2)no1,131*,112,26,23,99,-9,101
CC(=O)c1c(C)nc2sc3c(=N)n(N)cnc3c2c1-c1ccc(Cl)cc1,92,98,-6,-11,·,·,·
C#CCOCCOCCOCCNc1nc(N2CCN(C(=O)[C@H](CCC(=O)O)n3cc(C(N)Cc4ccc(O)cc4)nn3)CC2)nc(N2CCN(C(=O)[C@H](Cc3ccc(O)cc3)n3cc(C(N)[C@H](C)CC)nn3)CC2)n1 (some centres not stated),85,76,2,-12,·,·,·
Cc1nc(NC(=S)NC(=O)COc2ccc(Cl)cc2)ccc1Br,139*,104,-1,-6,101,4,102
CC1CCCCC1NC(=O)CCS(=O)(=O)c1cc2c(cc1Cl)NC(=O)CO2 (configuration not stated),101,102,2,-9,·,·,·
COc1ccc(OC)c(NC(=O)c2nc(-c3ccccc3)oc2C)c1,98,95,-3,6,·,·,·
COc1ccccc1-c1ccc(NC2CCCCC2)nn1,81*[inhibitor],83,-8,-32,103,3,103
O=C1/C(=C/c2ccccc2)CCCc2ccccc21,105,99,-2,13,·,·,·
CC(=O)Nc1ccc(S(=O)(=O)Nc2ccc(Cc3ccncc3)cc2)cc1,101,105,5,-11,·,·,·
COCCNc1ccc(S(=O)(=O)N2CCCC2)cn1,107,106,6,5,·,·,·
